Assays:
[1] = Antiinflammatory activity in mouse RAW264.7 cells assessed as inhibition of LPS-induced TNFalpha production at 1 uM after 24 hrs by ELISA relative to control; assay type: functional; details: RAW264.7, 24 h
Outline: (§1)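 RAW264.7 cells plated at 5 × 10^5/mL, pre-treated with samples at 100, 50, 10 or 1 µM, then stimulated with LPS (100 ng/mL) for 24 h. TNF-α in the medium measured by ELISA kit per manufacturer's instructions and quantified from a standard curve; silybin as positive control.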

[2] = Antioxidant activity assessed as DPPH radical scavenging activity incubated in dark for 30 mins; assay type: functional
Outline: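 Samples (0.4 mM stock, 5–40 µL series) and DPPH (2 mM stock, 20 µL) in ethanol, made to 200 µL with ethanol; incubated 30 min in dark at 37 °C; absorbance at 517 nm. Ethanol replaced sample as blank.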

[3] = Antiinflammatory activity in mouse RAW264.7 cells assessed as inhibition of LPS-induced nitric oxide production at 50 uM after 24 hrs by Griess assay relative to control; assay type: functional; details: RAW264.7, 24 h
Outline: (§2)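 RAW264.7 cells (5 × 10^5/mL) pre-treated with samples at 100, 50, 10 or 1 µM, then LPS (100 ng/mL) for 24 h. Nitrite in medium measured by mixing with equal volume Griess reagent (1% sulfanilamide in 5% H3PO4, 0.1% N-naphthyl-ethylenediamine), 10 min at 37 °C, absorbance 540 nm; quantified against NaNO2 standard curve; minocycline as positive control.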

[4] = species on record: Mus musculus; assay: Cytotoxicity against mouse RAW264.7 cells assessed as effect on cell viability at 100 uM preincubated for 1 hr followed by LPS stimulation measured after 24 hrs by MTT assay; assay type: toxicity, cell-based; details: raw264.7, 24 h
Outline: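 RAW264.7 cells in DMEM with 10% FBS and penicillin/streptomycin at 37 °C, 5% CO2, seeded 5 × 10^5 cells/well; treated with samples (100 µM) 1 h, then LPS (100 ng/mL) 24 h. MTT (0.25 mg/mL) added for 4 h; formazan read at 540 nm; untreated cells as control.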

[5] = Antioxidant activity assessed as ferric ion reducing activity by measuring Fe2+ levels using fe3+-TPTZ at 1500 ug/ml after 30 mins by FRAP assay; assay type: functional
Outline: (§3)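 FRAP reagent: 300 mM acetate buffer pH 3.6, 10 mM TPTZ in 40 mM HCl, 20 mM FeCl3. Sample (3000, 1500, 750, 375 µg/mL solutions) mixed with reagent, 30 min at 37 °C, absorbance 593 nm. Values expressed as µM Fe2+ from FeSO4 calibration curve (5–450 µM).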

[6] = Antiinflammatory activity in mouse RAW264.7 cells assessed as inhibition of LPS-induced TNFalpha production after 24 hrs by ELISA; assay type: functional, cell-based; details: RAW264.7, 24 h; outline: as §1
[7] = Antiinflammatory activity in mouse RAW264.7 cells assessed as inhibition of LPS-induced nitric oxide production at 1 uM after 24 hrs by Griess assay relative to control; assay type: functional; details: RAW264.7, 24 h; outline: as §2
[8] = Antiinflammatory activity in mouse RAW264.7 cells assessed as inhibition of LPS-induced TNFalpha production at 100 uM after 24 hrs by ELISA relative to control; assay type: functional; details: RAW264.7, 24 h; outline: as §1
[9] = Antiinflammatory activity in mouse RAW264.7 cells assessed as inhibition of LPS-induced nitric oxide production at 10 uM after 24 hrs by Griess assay relative to control; assay type: functional; details: RAW264.7, 24 h; outline: as §2
[10] = Antioxidant activity assessed as ABTS radical scavenging activity after 30 mins; assay type: functional
Outline: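 ABTS radical generated by 7 mM ABTS plus 2.4 mM potassium persulfate, 12 h dark at room temperature, diluted in ethanol to OD 0.700 at 734 nm. Samples at several concentrations mixed with ABTS+ solution, 30 min at 37 °C, read at 734 nm; ethanol blank; percent scavenging calculated relative to blank.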

[11] = Antiinflammatory activity in mouse RAW264.7 cells assessed as inhibition of LPS-induced TNFalpha production at 10 uM after 24 hrs by ELISA relative to control; assay type: functional; details: RAW264.7, 24 h; outline: as §1
[12] = Antioxidant activity assessed as ferric ion reducing activity by measuring Fe2+ levels using fe3+-TPTZ at 750 ug/ml after 30 mins by FRAP assay; assay type: functional; outline: as §3
[13] = Antiinflammatory activity in mouse RAW264.7 cells assessed as inhibition of LPS-induced nitric oxide production at 100 uM after 24 hrs by Griess assay relative to control; assay type: functional; details: RAW264.7, 24 h; outline: as §2
[14] = Antioxidant activity assessed as ferric ion reducing activity by measuring Fe2+ levels using fe3+-TPTZ at 3000 ug/ml after 30 mins by FRAP assay; assay type: functional; outline: as §3
[15] = Antiinflammatory activity in mouse RAW264.7 cells assessed as inhibition of LPS-induced TNFalpha production at 50 uM after 24 hrs by ELISA relative to control; assay type: functional; details: RAW264.7, 24 h; outline: as §1
[16] = Antioxidant activity assessed as ferric ion reducing activity by measuring Fe2+ levels using fe3+-TPTZ at 375 ug/ml after 30 mins by FRAP assay; assay type: functional; outline: as §3
[17] = Antiinflammatory activity in mouse RAW264.7 cells assessed as inhibition of LPS-induced nitric oxide production after 24 hrs by Griess assay; assay type: functional, cell-based; details: RAW264.7, 24 h; outline: as §2

Compound | IC50 [2] [µM] | IC50 [6] [µM] | IC50 [10] [µM] | IC50 [17] [µM] | inhibition at 1 µM [1] [%] | inhibition at 50 µM [3] [%] | Activity [4] | Activity [5] [µmol/L] | inhibition at 1 µM [7] [%] | inhibition at 100 µM [8] [%] | inhibition at 10 µM [9] [%] | inhibition at 10 µM [11] [%] | Activity [12] [µmol/L] | inhibition at 100 µM [13] [%] | Activity [14] [µmol/L] | inhibition at 50 µM [15] [%] | Activity [16] [µmol/L]
COc1cc([C@H](OC)[C@@H](CO)Oc2ccc([C@@H](O)[C@H](O)CO)cc2OC)ccc1O | 109 | 76.1 | 10.8 | > 100 | 3.1 | 3.2 | Non-Toxic | 74.1 | -1.3 | 57.7 | -0.5 | 18.9 | 50.5 | 7 | 105 | 37.2 | 29.9
CCO[C@H](c1ccc(O[C@@H](CO)[C@@H](O)c2ccc(O)c(OC)c2)c(OC)c1)[C@@H](CO)c1ccc(O)c(OC)c1 | 79.6 | > 100 | 7.1 | 66.4 | -2.2 | 40.2 | Non-Toxic | 96.8 | 4.7 | 29.2 | 18.2 | 3.1 | 62.7 | 62.6 | 134 | 11.4 | 38.6
COc1cc([C@@H](O)[C@@H](CO)Oc2ccc([C@@H](O)[C@H](O)CO)cc2OC)ccc1O | 89 | 94.2 | 10.7 | > 100 | 2.4 | 2.6 | Non-Toxic | 26 | -1.2 | 52.5 | -2.9 | 21.2 | 18.5 | 4.4 | 66.3 | 30.8 | 12
COc1cc([C@@H](O)[C@H](CO)Oc2ccc([C@@H](OC)[C@H](CO)c3ccc(O)c(OC)c3)cc2OC)ccc1O | 43.6 | > 100 | 5.9 | 97.3 | 1.3 | 34.2 | Non-Toxic | 121 | 7 | 18.4 | 19.2 | 3.2 | 89.5 | 57.3 | 116 | 5.2 | 60.8
COc1cc([C@@H](O)[C@H](CO)Oc2c(OC)cc([C@@H](O)[C@H](O)CO)cc2OC)ccc1O | 114 | > 100 | 10.7 | > 100 | 5.1 | 2.7 | Non-Toxic | 84.6 | 0.6 | 47 | 1.3 | 13.7 | 58.1 | 3.4 | 119 | 28.2 | 35.9
COc1cc([C@H](O)[C@@H](CO)Oc2ccc([C@@H](O)[C@@H](CO)c3ccc(O)c(OC)c3)cc2OC)ccc1O | 68.6 | > 100 | 4.4 | 50.5 | 2.2 | 49.2 | Non-Toxic | 89.9 | 2.6 | 32.1 | 14.3 | 4.1 | 42.2 | 68.9 | 132 | 15.1 | 29.1
COc1cc([C@@H](O)[C@@H](CO)Oc2c(OC)cc([C@@H](O)[C@H](O)CO)cc2OC)ccc1O | 138 | > 100 | 11.8 | > 100 | 2.3 | 1.1 | Non-Toxic | 89.1 | -3.1 | 45.8 | -1.8 | 14.1 | 60 | 2.7 | 127 | 23.2 | 37.1
COc1cc([C@@H](O)[C@@H](CO)Oc2ccc([C@@H](OC)[C@H](O)CO)cc2OC)ccc1O | 114 | 47.9 | 12.9 | > 100 | 4.5 | 3.8 | Non-Toxic | 78.3 | 0.3 | 69.3 | -2.2 | 24.5 | 54.1 | 8.2 | 102 | 42.4 | 32.5
CN(C)c1ccc(O)c2c1C[C@H]1C[C@H]3[C@H](N(C)C)C(O)=C(C(N)=O)C(=O)[C@@]3(O)C(O)=C1C2=O [MINOCYCLINE] | – | – | – | 55.1 | – | 51.8 | – | – | 15.6 | – | 22.7 | – | – | 59.7 | – | – | –

Continued, in another order:

IC50 [2] [µM] | IC50 [6] [µM] | IC50 [10] [µM] | IC50 [17] [µM] | Compound | inhibition at 1 µM [1] [%] | inhibition at 50 µM [3] [%] | Activity [4] | Activity [5] [µmol/L] | inhibition at 1 µM [7] [%] | inhibition at 100 µM [8] [%] | inhibition at 10 µM [9] [%] | inhibition at 10 µM [11] [%] | Activity [12] [µmol/L] | inhibition at 100 µM [13] [%] | Activity [14] [µmol/L] | inhibition at 50 µM [15] [%] | Activity [16] [µmol/L]
30.2 | – | 18.2 | – | Cc1c(C)c2c(c(C)c1O)CCC(C)(C(=O)O)O2 (stereo unspecified) [TROLOX] | – | – | – | 185 | – | – | – | – | 96.9 | – | 172 | – | 51.7
67.2 | > 100 | 7.8 | 62.9 | COc1cc([C@@H](CO)[C@H](OC)c2ccc(O[C@H](CO)[C@@H](O)c3ccc(O)c(OC)c3)c(OC)c2)ccc1O | -1.2 | 42.1 | Non-Toxic | 106 | 5.7 | 17.1 | 22.1 | 2.9 | 73 | 61.2 | 128 | 9.3 | 45.8
82.4 | 84.4 | 9.5 | > 100 | COc1cc([C@H](O)[C@@H](CO)Oc2ccc([C@@H](O)[C@H](O)CO)cc2OC)ccc1O | 3.9 | 3.1 | Non-Toxic | 29.4 | -3.6 | 55.6 | 1.1 | 26.2 | 16 | 6.3 | 55.8 | 32.3 | 9.4
– | 69.2 | – | – | COc1cc(C2Oc3cc([C@H]4Oc5cc(O)cc(O)c5C(=O)[C@@H]4O)ccc3OC2CO)ccc1O (stereo partly specified) [SILIBININ] | 10.3 | – | – | – | – | 53.8 | – | 27 | – | – | – | 47 | –

From ChEMBL document CHEMBL3864147, “Antioxidant and anti-inflammatory neolignans from the seeds of hawthorn” (Bioorg Med Chem Lett, 2016)
